LMPTP block – LMPTP (human) inhibition; P24666; recombinant LMPTP-A, OMFP fluorogenic substrate, fluorescence intensity; inhibition, % at 20 µM; 360,000 compounds, 0.22% hits; AID 651560;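 active means compounds that cut the enzyme signal by at least half of the control window in the single-dose screen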;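 further: plate controls were DMSO wells with enzyme plus substrate for no effect and substrate without enzyme for full effect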
Target sequence (P24666 whole entry, looked up): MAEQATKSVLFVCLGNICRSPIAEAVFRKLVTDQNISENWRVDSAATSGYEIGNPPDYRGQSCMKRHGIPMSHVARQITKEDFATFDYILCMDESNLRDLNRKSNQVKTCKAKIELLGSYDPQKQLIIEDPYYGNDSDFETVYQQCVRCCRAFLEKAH
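Test system: LMPTP-A phosphatase enzyme. Amount: LMPTP-A at 0.625 nM final in the reaction. Reagent: OMFP substrate, 400 µM final. Times: 50 min at room temperature. Signal: endpoint fluorescence intensity from OMFP dephosphorylation. Read-out basis: % inhibition. Benchmarks: no-enzyme and uninhibited controls.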
Scp-1 inhibitor – inhibitors of human Scp-1 phosphatase; inhibition, % at 20 µM; 340,000 compounds, 0.88% hits; AID 493091; Recombinant Scp1, phosphopeptide, malachite green phosphate absorbance; Q9GZU7;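 active means inhibition above about 50% at 20 µM, limit read from the data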;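 further: plate controls were DMSO wells with enzyme for no effect and wells lacking enzyme for full effect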
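Material: truncated SCP-1 phosphatase (76-261aa) / Buffer or medium: 50 mM Tris acetate pH 5.5, 0.005% Tween-20, 10 mM MgCl2 / Compound dosing: one concentration, 20 µM, with 1.0% DMSO / Incubation: 45 min room-temperature reaction, 5 min colour, 30 min stabiliser / Detection: colorimetric free-phosphate detection, absorbance 630 nm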
Rpn11 block – blocks the human proteasome subunit Rpn11; human 26S proteasome, Ub4-pepOG fluorescence polarization; 20S core pre-blocked with epoxomicin; inhibition, % at 20 µM; 360,000 compounds, 0.59% hits;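 active means inhibition at 20 µM, scaled to each plate's controls, above about 33%, limit read from the data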
Target sequence (O00487 whole entry, looked up): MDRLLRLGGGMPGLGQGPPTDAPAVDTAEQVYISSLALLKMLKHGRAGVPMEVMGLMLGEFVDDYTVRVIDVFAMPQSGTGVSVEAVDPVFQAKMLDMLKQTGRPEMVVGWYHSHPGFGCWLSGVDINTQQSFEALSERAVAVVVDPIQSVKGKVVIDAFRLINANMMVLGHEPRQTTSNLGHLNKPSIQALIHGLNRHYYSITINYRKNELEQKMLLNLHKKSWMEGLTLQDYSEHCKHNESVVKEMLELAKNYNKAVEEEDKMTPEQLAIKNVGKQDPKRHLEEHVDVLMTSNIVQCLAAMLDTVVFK
DNMT1 block – blocks human DNA methyltransferase DNMT1 | P26358 | DNMT1 molecular beacon, Hinp1I cleavage, fluorescence | inhibition (reported as % activation of signal), % at 10 µM | 360,000 compounds, 0.83% hits | AID 588458; in the data active means inhibition above about 50%
STEP inh – STEP (human) phosphatase inhibition. P54829. recombinant STEP, OMFP fluorogenic substrate, fluorescence. inhibition, % at 20 µM. 360,000 compounds, 0.25% hits. AID 588621;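 active means inhibition at 20 µM, scaled per plate between control wells, above about 37%, limit read from the data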;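 further: 0% = DMSO with enzyme and substrate and 100% = substrate only without enzyme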
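Test system: STEP tyrosine phosphatase / Reagent: OMFP at 25 µM / Doses: 20 µM, 1% DMSO / Read-out: percent inhibition scaled to no-enzyme and uninhibited-enzyme controls, plate-pattern corrected / Detection: FITC-channel fluorescence of OMFP product / Medium: Bis-Tris buffer pH 6.0, 2.5 mM DTT, 0.005% Tween 20 / Schedule: 20 min at room temperature, dark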
Scp-1 conf – Scp-1 (human) inhibition, single-dose confirmed | AID 540281 | 2,500 compounds, 61% hits | recombinant SCP-1 catalytic domain, phosphate release, malachite green absorbance | inhibition, % at 20 µM | shares compounds with Scp-1 inhibitor;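 further: plate controls were DMSO with enzyme for no effect and buffer wells lacking enzyme for full effect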
MG interference – colorimetric interference in Scp-1 counter-screen | apparent inhibition (interference), % at 20 µM | 2,500 tested, under 10 active | AID 540313 | Colorimetric interference counterscreen, malachite green absorbance 630 nm | shares compounds with Scp-1 inhibitor;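 further: compounds added after enzyme reaction finished so only phosphate colour detection is probed; plate controls were DMSO wells with completed Scp-1 reaction for no effect and substrate wells lacking enzyme for full effect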
Scp1 DSF – binds human Scp-1, shifting its melting temperature; thermal shift relative to vanadate control, % at 40 µM; 1,500 compounds, 25% hits; AID 540329; shares compounds with Scp-1 inhibitor; Recombinant SCP1, Sypro Orange thermal shift Tm;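 active means substances whose mean melting-temperature shift, as a percentage of the reference inhibitor's shift, reaches about 5.3%, limit read from the data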;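 further: 0% = Tm of DMSO wells and 100% = Tm with sodium orthovanadate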
DNMT1 inh conf – DNMT1 inhibition confirmation, single concentration. DNMT1 molecular beacon HinP1I cleavage, fluorescence. 2,300 compounds, 8% hits. shares compounds with DNMT1 block. inhibition, % at 10 µM. AID 602385;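 active means average inhibition of at least 30% in the single-concentration confirmation test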
DNMT1 interf – beacon fluorescence artifact counter-screen | shares compounds with DNMT1 block | AID 602387 | 2,300 compounds, 1% hits | DNMT1 molecular beacon spectral interference counterscreen, fluorescence 485/520 | activation (fluorescence interference), % at 10 µM;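 active means activation of at least 30% at 10 µM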;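 further: DNMT1 catalytic domain with a HinP1I cleavage step and a FAM/dabcyl DNA beacon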
STEP conf – confirmation of human STEP phosphatase inhibitors | shares compounds with STEP inh | recombinant STEP, OMFP fluorogenic substrate, fluorescence | inhibition, % at 20 µM | 520 compounds, 32% hits; call rule not given here;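 further: 0% = enzyme with substrate plus DMSO and 100% = substrate without enzyme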
* = called active by the depositor; · = not tested or not shown. Hits are enriched below; roughly 2% of the tested compounds scored in any of these assays.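 How the source made its calls, unless noted: active means inhibition of at least 30% at 20 µM; inactive means the rest.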

SMILES	LMPTP block	Scp-1 inhibitor	Rpn11 block	DNMT1 block	STEP inh	Scp-1 conf	MG interference	Scp1 DSF	STEP conf	others
CC1(C(=O)NCCC(F)(F)F)Cc2c(-c3cccc(C(F)(F)F)c3)ccnc2O1 (stereo unspecified)	-1	·	1	5	1	·	·	·	·
O=C(O)c1ccccc1C(=O)Nc1cccc([N+](=O)[O-])c1	-1	-4	-5	2	1	·	·	·	·
CCOC(=O)C1(CC/C(C)=N\NC(N)=O)CC(C)(C)OC1=O (stereo unspecified)	-1	-8	2	-2	0	·	·	·	·
CCN(c1ccccc1)S(=O)(=O)c1cc(C(=O)OC(C)C(=O)Nc2ccc3c(c2)OCCO3)ccc1C (stereo unspecified)	23	81*	-16	29	41*	63*	-16	7.5*	59*
COc1cccc(NC(=O)c2ccccc2)c1	-1	-6	-1	18	-3	·	·	·	·
Cc1c(Cc2ccccc2)c(=O)oc2c(C)c(OCC(=O)NCC3CCC(C(=O)O)CC3)ccc12 (stereo unspecified)	46	85*	-6	-2	65*	56*	-17	-33	29
O=C(CCC(=O)N1CCCCCC1)NCc1ccc(F)cc1	-3	-2	-6	0	-2	·	·	·	·
O=C(CCN1C(=O)/C(=C/c2ccc(Cl)cc2)SC1=S)Nc1ccc(C(=O)O)cc1	75*	92*	-3	3	49*	69*	-14	-2	15
COc1cc(/C=C2/SC(=S)N(CCC(=O)Nc3ccc(C(=O)O)cc3)C2=O)cc(OC)c1OC	14	68*	1	-1	42*	63*	-10	25*	-1
O=C(Nc1cc([N+](=O)[O-])ccc1O)c1cccc(C(=O)Nc2cc([N+](=O)[O-])ccc2O)c1	97*	98*	-6	-3	99*	96*	-3	16*	59*
CC1CC(C)CN(C(=O)C2CCC(CNS(=O)(=O)c3ccccc3)CC2)C1 (stereo unspecified)	-1	-10	5	0	-4	·	·	·	·
Cc1c(CC(=O)NCCCCCC(=O)O)c(=O)oc2c(C)c3oc4c(c3cc12)CCCC4	18	94*	-5	-1	97*	94*	1	-11	89*
O=C(Nc1nnc([C@@H]2O[C@H](CO)[C@@H](O)[C@H]2O)s1)Nc1ccccc1C(F)(F)F	1	·	-1	3	1	·	·	·	·
Cc1ccccc1CCNC(=O)Cn1nc(C)c2c(C)n(-c3ccccc3)nc2c1=O	6	-7	1	2	-1	·	·	·	·
CCN(c1ccccc1)S(=O)(=O)c1cc(C(=O)OCC(=O)c2c(N)n(C)c(=O)n(C)c2=O)ccc1C	26	62*	-10	93*	46*	63*	-19	-4	70*	DNMT1 inh conf=3;DNMT1 interf=1
CCCNC(=O)C1(C)CCCN(C(=O)c2ccc(F)cc2Cl)C1 (stereo unspecified)	1	·	-3	5	0	·	·	·	·
